ChEMBL document CHEMBL1128472, “Reversible inhibitors of the gastric (H+/K+)-ATPase. 5. Substituted 2,4-diaminoquinazolines and thienopyrimidines” (J Med Chem, 1995)

How the values were obtained:
Canis familiaris [1] = assay: Histamine-stimulated gastric acid secretion in Heidenhain pouch dog at 4uM/Kg, on oral administration of the compound
Canis familiaris [2] = assay: Histamine-stimulated gastric acid secretion in Heidenhain pouch dog at 1uM/Kg, on iv administration of the compound; assay type: functional, Canis lupus familiaris, Stomach
[3] = molecular target: Potassium-transporting ATPase (Sus scrofa, UniProt P19156); assay: Inhibition of K+ stimulated gastric ATPase activity; assay type: tissue-based, Stomach
Chain of Potassium-transporting ATPase (P18434 whole entry): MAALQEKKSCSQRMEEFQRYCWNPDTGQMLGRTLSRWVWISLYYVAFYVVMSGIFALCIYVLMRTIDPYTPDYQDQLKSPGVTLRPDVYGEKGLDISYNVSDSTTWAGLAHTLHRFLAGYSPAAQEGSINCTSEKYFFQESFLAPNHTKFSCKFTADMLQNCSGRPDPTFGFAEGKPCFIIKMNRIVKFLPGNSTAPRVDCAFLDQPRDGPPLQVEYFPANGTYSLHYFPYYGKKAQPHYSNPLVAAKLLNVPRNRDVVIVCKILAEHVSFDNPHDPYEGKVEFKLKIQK
Chain of Potassium-transporting ATPase (P19156 whole entry): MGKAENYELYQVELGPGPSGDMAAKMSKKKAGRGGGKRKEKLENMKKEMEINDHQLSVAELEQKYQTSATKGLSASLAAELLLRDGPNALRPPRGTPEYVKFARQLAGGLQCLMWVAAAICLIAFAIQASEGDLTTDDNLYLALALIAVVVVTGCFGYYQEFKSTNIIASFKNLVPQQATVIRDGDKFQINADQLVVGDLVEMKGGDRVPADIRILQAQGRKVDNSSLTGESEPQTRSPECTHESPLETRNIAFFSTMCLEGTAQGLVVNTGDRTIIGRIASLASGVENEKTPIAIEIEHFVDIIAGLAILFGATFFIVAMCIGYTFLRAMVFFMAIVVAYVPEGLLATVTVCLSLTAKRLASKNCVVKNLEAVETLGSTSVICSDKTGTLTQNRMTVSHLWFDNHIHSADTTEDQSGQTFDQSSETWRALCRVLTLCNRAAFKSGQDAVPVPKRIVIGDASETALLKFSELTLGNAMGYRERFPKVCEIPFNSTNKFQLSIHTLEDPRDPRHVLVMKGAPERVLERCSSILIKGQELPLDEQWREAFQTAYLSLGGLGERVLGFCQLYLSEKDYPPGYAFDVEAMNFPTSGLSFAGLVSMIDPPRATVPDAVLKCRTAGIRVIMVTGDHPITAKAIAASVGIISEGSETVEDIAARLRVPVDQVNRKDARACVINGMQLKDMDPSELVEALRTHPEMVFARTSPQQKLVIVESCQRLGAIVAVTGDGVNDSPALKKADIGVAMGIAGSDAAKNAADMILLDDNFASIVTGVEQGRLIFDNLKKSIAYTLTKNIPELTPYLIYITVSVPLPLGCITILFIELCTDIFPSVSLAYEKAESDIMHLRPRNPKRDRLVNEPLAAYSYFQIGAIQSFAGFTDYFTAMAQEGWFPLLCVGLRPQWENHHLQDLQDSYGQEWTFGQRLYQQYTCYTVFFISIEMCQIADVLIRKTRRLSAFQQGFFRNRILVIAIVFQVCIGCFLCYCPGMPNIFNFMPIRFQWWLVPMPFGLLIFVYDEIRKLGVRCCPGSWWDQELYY
Outline: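 K+-stimulated ATPase activity measured in a lyophilized gastric vesicle preparation at pH 7; enzyme concentration estimated at around 2 nM from 32P-ATP binding.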

[4] = molecular target: T1, Potassium-transporting ATPase (Rattus norvegicus) (UniProt P09626+P18598); assay: Inhibition of pentagastrin stimulated gastric acid secretion in anesthetized rat at 10 uM/kg; assay type: functional; conditions: Stomach; 10 umol/kg
Outline: (§1)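 Anaesthetized rat with lumen-perfused stomach; acid secretion induced by pentagastrin; compound given intravenously; inhibition of acid output recorded.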

Canis familiaris [5] = assay: % inhibition of Histamine-stimulated gastric acid secretion in Heidenhain pouch dog at 4 uM/kg, on peroral administration of the compound.; assay type: functional, Canis lupus familiaris, Stomach
Outline: (§2)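 Heidenhain pouch dogs with histamine-stimulated acid secretion; compound given orally as a dry powder in a hard gelatin capsule; inhibition of acid secretion measured.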

Rattus norvegicus [6] = assay: Inhibition of pentagastrin stimulated gastric acid secretion in anesthetized rat on iv administration of the compound.; assay type: functional; conditions: Stomach
Outline: as §1

Canis familiaris [7] = assay: % inhibition of Histamine-stimulated gastric acid secretion in Heidenhain pouch dog at1uM/kg, on iv administration of the compound.; assay type: functional, Canis lupus familiaris, Stomach
[8] = molecular target: Potassium-transporting ATPase (Sus scrofa) (UniProt P18434+P19156); assay: Inhibition of K+ stimulated gastric ATPase activity at 100 uM[…]; assay type: tissue-based; conditions: Stomach
Rattus norvegicus [9] = assay: Inhibition of pentagastrin stimulated gastric acid secretion in anesthetized rat on 10 uM/kg, iv administration of the compound.; assay type: functional, Stomach
Outline: as §1

[10] = molecular target: T1, Potassium-transporting ATPase (Rattus norvegicus); assay: Inhibition of pentagastrin stimulated gastric acid secretion in anesthetized rat 10 uM/kg, on iv administration of the compound.; assay type: functional, organism-based; conditions: Stomach
Outline: as §1

Canis familiaris [11] = assay: % inhibition of Histamine-stimulated gastric acid secretion in Heidenhain pouch dog 4 uM/kg, on peroral administration of the compound.; assay type: functional, Canis lupus familiaris, Stomach
Outline: as §2

Canis familiaris [12] = assay: % inhibition of Histamine-stimulated gastric acid secretion in Heidenhain pouch dog 1 uM/kg, on iv administration of the compound.; assay type: functional, Canis lupus familiaris, Stomach
Rattus norvegicus [13] = assay: Inhibition of pentagastrin stimulated gastric acid secretion in anesthetized rat at 10 uM/kg, on iv administration of the compound.; assay type: functional, Stomach
Outline: as §1

Row | Compound | IC50 [3] | further results
1 | CN/C(=N\CCSCc1nc[nH]c1C)NC#N [CIMETIDINE] | – | ED50 (Canis familiaris [1]): 8.5 µmol/kg; ED50 (Canis familiaris [2]): 1.7 µmol/kg
2 | COc1cccc2c(Nc3ccccc3C)nc(N(C)c3ccccc3)nc12 | 0.59 µM | inhibition [4]: 37%
3 | CN(c1ccccc1)c1nc(N(C)c2ccccc2)c2ccccc2n1 | 0.067 µM | Inhibition (Canis familiaris [5]): 2%; ED50 (Rattus norvegicus [6]): 2.81 µmol/kg; Inhibition (Canis familiaris [7]): 73%
4 | Cc1ccccc1Nc1nc(NCCO)nc2ccccc12 | 4.6 µM | inhibition [4]: 21%
5 | Cc1ccccc1Nc1nc(Nc2ccccc2C)c2ccsc2n1 | – | inhibition [8]: 27%
6 | COc1ccc2nc(Nc3ccc(F)cc3C)nc(N(C)c3ccccc3)c2c1 | 0.25 µM | Inhibition (Rattus norvegicus [9]): 27%
7 | Cc1cc(F)ccc1Nc1nc(N(C)c2ccccc2)c2cc(OCCN(C)C)ccc2n1 | 1.3 µM | –
8 | Cc1ccccc1Nc1nc(N(C)c2ccccc2C)nc2ccccc12 | 2 µM | inhibition [4]: 27%
9 | Cc1cc(F)ccc1Nc1nc(N(C)c2ccccc2)c2cccc(OCCCN(C)C)c2n1 | 0.036 µM | inhibition [10]: 68%; Inhibition (Canis familiaris [11]): 0%
10 | COc1cccc2c(N(C)c3ccccc3C)nc(Nc3ccccc3C)nc12 | 0.1 µM | inhibition [10]: 93%
11 | COc1cccc2c(N(C)c3ccccc3)nc(Nc3ccc(F)cc3C)nc12 | 0.032 µM | inhibition [10]: 94%; Inhibition (Canis familiaris [11]): 32%; Inhibition (Canis familiaris [12]): 96%
12 | Cc1cc(F)ccc1Nc1nc(N(C)c2ccccc2)c2cc(O)ccc2n1 | 0.018 µM | Inhibition (Canis familiaris [11]): 0%; Inhibition (Canis familiaris [12]): 97%; ED50 (Rattus norvegicus [6]): 1.5 µmol/kg
13 | Cc1ccccc1Nc1nc(N(C)c2ccccc2)c2cccc(O)c2n1 | 0.26 µM | –
14 | Cc1ccccc1Nc1nc(N(C)c2ccccc2C)c2ccccc2n1 | 0.046 µM | inhibition [4]: 90%
15 | Cc1cc(F)ccc1Nc1nc(N(C)c2ccccc2)c2cc(OCCCN(C)C)ccc2n1 | 1.1 µM | –
16 | Cc1cc(F)ccc1Nc1nc(N(C)c2ccccc2)c2cccc(F)c2n1 | 0.14 µM | –
17 | COc1cccc2c(Nc3ccccc3C)ncnc12 | 11.6 µM | inhibition [4]: 30%
18 | Cc1ccccc1Nc1nc(N)nc2ccccc12 | 1.32 µM | ED50 (Rattus norvegicus [6]): 48 µmol/kg
19 | Cc1ccccc1Nc1nc(Nc2ccccc2)c2ccsc2n1 | – | inhibition [8]: 27%
20 | Cc1ccccc1Nc1nc(N(C)c2ccccc2)c2cccc(OCCCN(C)C)c2n1 | 0.021 µM | inhibition [10]: 49%; Inhibition (Canis familiaris [11]): 25%; Inhibition (Canis familiaris [12]): 18%
21 | Cc1cc(F)ccc1Nc1nc(N(C)c2ccccc2)c2ccccc2n1 | 0.021 µM | Inhibition (Canis familiaris [11]): 0%; Inhibition (Canis familiaris [12]): 79%; ED50 (Rattus norvegicus [6]): 1.94 µmol/kg
22 | CN(c1ccccc1)c1nc(N(C)c2ccccc2)c2ccsc2n1 | 1.3 µM | Inhibition (Rattus norvegicus [13]): 14%
23 | Cc1cc(F)ccc1Nc1nc(N(C)c2ccccc2)c2cc(OCCCN3CCOCC3)ccc2n1 | 0.37 µM | inhibition [10]: 5%

Row | Compound | IC50 [3] | further results
24 | CNc1nc(Nc2ccccc2C)c2cccc(OC)c2n1 | 0.64 µM | inhibition [4]: 19%
25 | COc1cccc2c(Nc3ccccc3C)nc(NCc3ccco3)nc12 | 1.9 µM | –
26 | Cc1cc(F)ccc1Nc1nc2c(C)cccc2c2c1CCN2c1ccccc1C | 0.13 µM | –
27 | COc1ccc(N(C)c2nc(Nc3ccccc3C)nc3ccccc23)cc1 | 0.034 µM | Inhibition (Canis familiaris [5]): 12%; inhibition [4]: 60%
28 | COc1ccc(Nc2nc(N(C)c3ccccc3)c3sccc3n2)c(C)c1 | 0.34 µM | –
29 | CN(c1ccccc1)c1nc(N(C)c2ccccc2)c2sccc2n1 | 0.3 µM | –
30 | CCOC(=O)COc1cccc2c(N(C)c3ccccc3)nc(Nc3ccc(F)cc3C)nc12 | 0.13 µM | Inhibition (Rattus norvegicus [9]): 39%
31 | COc1cccc2c(Nc3ccccc3C)nc(NCc3nccs3)nc12 | 3.8 µM | inhibition [4]: 33%
32 | Cc1cc(F)ccc1Nc1nc(N(C)c2ccccc2)c2cccc(OCCO)c2n1 | 0.1 µM | –
33 | Cc1ccccc1Nc1nc(N(C)c2ccc(O)cc2)c2ccccc2n1 | 0.019 µM | –
34 | Cc1cc(Cl)ccc1Nc1nc(N(C)c2ccccc2)c2ccccc2n1 | 0.041 µM | inhibition [10]: 31%
35 | CN(c1ccccc1)c1nc(Nc2ccccc2)nc2ccccc12 | 0.065 µM | ED50 (Rattus norvegicus [6]): 2.35 µmol/kg
36 | Cc1ccccc1Nc1nc(N)nc2c(C)cccc12 | 0.24 µM | inhibition [4]: 48%
37 | CCN(c1ccccc1)c1nc(Nc2ccccc2C)nc2ccccc12 | 0.32 µM | inhibition [4]: 59%
38 | COc1cccc2c(Nc3ccccc3C)nc(NCCc3ccccc3)nc12 | 3.2 µM | –
39 | COc1cccc2c(N(C)c3ccccc3)nc(N(C)c3ccccc3)nc12 | 0.074 µM | –
40 | Cc1ccccc1Nc1nc(N(C)c2ccc(F)cc2)c2ccccc2n1 | 0.12 µM | Inhibition (Rattus norvegicus [13]): 62%
41 | Cc1ccccc1Nc1nc(N(C)c2ccccc2)c2ccsc2n1 | 0.51 µM | –
42 | COc1ccc2nc(Nc3ccccc3C)nc(N(C)c3ccccc3)c2c1 | 0.51 µM | inhibition [10]: 46%
43 | CNc1nc2c(C)cccc2c2c1CCN2c1ccccc1C | 0.18 µM | –
44 | Cc1ccccc1Nc1nc(N(C)c2ccccc2)c2cccc(OCCO)c2n1 | 0.035 µM | inhibition [10]: 93%; Inhibition (Canis familiaris [11]): 8%; Inhibition (Canis familiaris [12]): 73%
45 | COc1ccc(Nc2nc(N(C)c3ccccc3)c3ccccc3n2)c(C)c1 | 0.36 µM | –
46 | Cc1ccccc1Nc1nc(N(C)c2ccccc2)c2ccccc2n1 | 0.022 µM | Inhibition (Canis familiaris [5]): 0%; inhibition [4]: 79%; Inhibition (Canis familiaris [7]): 74%

Row | Compound | IC50 [3] | further results
47 | COc1cccc2c(Nc3ccccc3C)nc(N3CCCC3)nc12 | 30 µM | inhibition [4]: 31%
48 | Cc1ccccc1Nc1nc(N2CCCC2)nc2ccccc12 | 2.26 µM | inhibition [4]: 17%
49 | Cc1ccccc1Nc1nc(NCc2ccccc2)nc2ccccc12 | 0.51 µM | –
50 | Cc1ccccc1Nc1nc(NCCc2ccccc2)nc2ccccc12 | 0.81 µM | inhibition [4]: 31%
51 | Cc1cc(F)ccc1Nc1nc(N(C)c2ccccc2)c2ccsc2n1 | 0.13 µM | –
52 | COc1cccc2c(Nc3ccccc3C)nc(NCc3ccccc3)nc12 | 2 µM | –
53 | Cc1cc(F)ccc1Nc1nc(N(C)c2ccccc2)c2sccc2n1 | 0.034 µM | Inhibition (Rattus norvegicus [13]): 49%
54 | COc1cccc2c(N(C)c3ccccc3C)nc(Nc3ccc(F)cc3C)nc12 | 0.095 µM | –
55 | CCNc1nc(Nc2ccccc2C)c2ccccc2n1 | 1.39 µM | –
56 | COc1cccc2c(N(C)c3ccccc3)nc(N)nc12 | 1.2 µM | inhibition [4]: 13%
57 | CN(c1ccccc1)c1nc(N)nc2ccccc12 | 3.3 µM | inhibition [4]: 17%
58 | CCCC(=O)c1cnc2c(OC)cccc2c1Nc1ccccc1C | – | ED50 (Canis familiaris [1]): 1.6 µmol/kg; ED50 (Canis familiaris [2]): 0.26 µmol/kg
59 | Cc1cc(F)ccc1Nc1nc(N(C)c2ccccc2)c2cccc(OCCCN3CCOCC3)c2n1 | 0.05 µM | inhibition [10]: 73%; Inhibition (Canis familiaris [11]): 0%
60 | Cc1cc(O)ccc1Nc1nc(N(C)c2ccccc2)c2ccccc2n1 | 1.07 µM | inhibition [10]: 23%
61 | COc1cccc2c(Nc3ccccc3C)nc(Nc3ccccc3C)nc12 | 2.5 µM | –
62 | Cc1ccccc1Nc1nc(Nc2ccccc2)c2ccccc2n1 | 0.94 µM | –
63 | Cc1ccccc1Nc1nc(N(C)c2ccccc2)c2cc(O)ccc2n1 | 0.024 µM | –
64 | COc1ccc(N(C)c2nc(Nc3ccccc3C)[n+](C)c3ccccc23)cc1 | 0.028 µM | –
65 | Cc1cc(F)ccc1Nc1nc(N(C)c2ccccc2)c2cccc(O)c2n1 | 0.17 µM | –
66 | Cc1ccccc1Nc1nc(Nc2ccccc2C)c2ccccc2n1 | 0.6 µM | –
67 | COc1cccc2c(Nc3ccccc3C)nc(N(C)C)nc12 | 16 µM | inhibition [4]: 37%
